According to ChEMBL document CHEMBL3098006, “Preparation of 8-hydroxyquinoline derivatives as potential antibiotics against Staphylococcus aureus” (Bioorg Med Chem Lett, 2014):
Converted amounts (≈) assume the structure as drawn.

Key:
Staphylococcus aureus [1] = assay: Antibacterial activity against Staphylococcus aureus assessed as growth inhibition after 24 hrs by broth dilution method; assay type: functional
Method in brief: (§1)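 Serial broth dilution in 96-well microtitre plate, compounds from 50 µg/mL top concentration (stocks 50 mg/mL in DMSO); methicillin positive control for S. aureus (from 50 µg/mL), […]. Incubation 37 °C, 24 h; MIC taken as lowest concentration giving complete growth inhibition.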

Escherichia coli = assay: Antibacterial activity against Escherichia coli assessed as growth inhibition after 24 hrs by broth dilution method; assay type: functional; method in brief: as §1
[2] = Cytotoxicity against human NE3 cells assessed as cell shrinkage after 24 hrs by SRB assay; assay type: cell-based
Method in brief: (§2)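 HaCaT keratinocytes and NE3 normal esophageal cells trypsinised, washed, resuspended at about 1×10^5 cells/mL, seeded in 96-well plates 24 h, then exposed 24 h to compounds from 50 µg/mL; doxorubicin 4 µg/mL positive control, 0.1% DMSO vehicle. SRB staining after TCA fixation, absorbance 575 nm; three independent experiments in triplicate, mean ± SD.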

HaCaT = assay: Cytotoxicity against human HaCaT cells assessed as cell shrinkage after 24 hrs by SRB assay; assay type: cell-based; method in brief: as §2
Staphylococcus aureus [3] = assay: Antibacterial activity against Staphylococcus aureus assessed as growth inhibition at 50 ug/mL after 24 hrs; assay type: functional
Method in brief: (§3)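 Agar well diffusion: S. aureus diluted in broth, plated on nutrient agar, wells punched with sterile pipette and loaded with compound (amount per well as in line) or methicillin positive control. Incubation 37 °C, 24 h; inhibition zone recorded as radius in mm, mean ± SD of three results.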

Staphylococcus aureus [4] = assay: Antibacterial activity against Staphylococcus aureus assessed as growth inhibition at 15 ug/mL after 24 hrs; assay type: functional; settings: read-out: IZ; method in brief: as §3
Staphylococcus aureus [5] = assay: Antibacterial activity against Staphylococcus aureus assessed as growth inhibition at 5 ug/mL after 24 hrs; assay type: functional; settings: read-out: IZ; method in brief: as §3

MIC (Staphylococcus aureus [1])	MIC (Escherichia coli)	Compound	IC50 [2]	IC50 (HaCaT)	further results
> 50 µg/mL	> 50 µg/mL	Cc1ccc2cccc(OCc3ccccc3)c2n1			
50 µg/mL (≈ 289 µM)	> 50 µg/mL	O=Cc1ccc2cccc(O)c2n1	16.1 µg/mL (≈ 92.7 µM)	19.1 µg/mL (≈ 111 µM)	inhibition zone (IZ) (Staphylococcus aureus [3]): 7.5 mm
> 50 µg/mL	> 50 µg/mL	Cc1ccc2cccc(OCCN3CCCCC3)c2n1			
> 50 µg/mL	> 50 µg/mL	CCOc1cccc2ccc(C)nc12			
> 50 µg/mL	> 50 µg/mL	COc1cccc2ccc(C)nc12			
> 50 µg/mL	> 50 µg/mL	CCCCOc1cccc2ccc(C)nc12			
50 µg/mL	> 50 µg/mL	Cl.O=Cc1ccc2cccc(O)c2n1	18.1 µg/mL	22.5 µg/mL	zone of inhibition at 50 µg/mL (Staphylococcus aureus [3]; Staphylococcus aureus, 24 h, read-out: IZ): 4.4 mm
	7.5 µg/mL (≈ 21.5 µM)	CC1(C)S[C@@H]2[C@H](NC(=O)[C@H](N)c3ccccc3)C(=O)N2[C@H]1C(=O)O [AMPICILLIN]			
6.25 µg/mL (≈ 19.7 µM)	> 50 µg/mL	Cc1ccc2c(Br)cc(Br)c(O)c2n1 [BROQUINALDOL]	18.6 µg/mL (≈ 58.7 µM)	22.5 µg/mL (≈ 70.9 µM)	zone of inhibition at 15 µg/mL (Staphylococcus aureus [4]): 7.43 mm
		COc1cccc2c1C(=O)c1c(O)c3c(c(O)c1C2=O)C[C@@](O)(C(=O)CO)C[C@@H]3O[C@H]1C[C@H](N)[C@H](O)[C@H](C)O1 [DOXORUBICIN]	1.89 µg/mL (≈ 3.48 µM)	3.26 µg/mL (≈ 6 µM)	
3.12 µg/mL (≈ 8.21 µM)		COc1cccc(OC)c1C(=O)N[C@@H]1C(=O)N2[C@@H]1SC(C)(C)[C@@H]2C(=O)O [METHICILLIN]			zone of inhibition at 5 µg/mL (Staphylococcus aureus [5]): 10.8 mm
